# A selection: hits, their analogues and other compounds. The true share with any hit is near 4.7%.
# VIM-2 inhibitor = inhibitors of Pseudomonas aeruginosa VIM-2 metallo-beta-lactamase; 290,000 compounds, 0.89% hits; inhibition, % at 5.6 µM; purified VIM-2, nitrocefin hydrolysis, epi-absorbance fluorescence; AID 1527;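 active means inhibition above the mean of all tested compounds plus 3 SD, cutoff set per screening run, cut at about 7.5% in these data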;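 further: red hydrolysis product quenches plate fluorescence so inhibitors raise well fluorescence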
# 697 NFkB inh = lowers PMA/ionomycin-induced NF-kB signal in 697 B cells; 697 B-cell NF-kB luciferase reporter, 16 h; inhibition, % at 4 µM; 330,000 compounds, 0.33% hits; AID 435022; in the data active means inhibition above about 35%
# IMP-1 inhibitor = blocks Pseudomonas aeruginosa IMP-1 metallo-beta-lactamase; purified IMP-1, nitrocefin hydrolysis, epi-absorbance fluorescence; inhibition, % at 5.6 µM; 290,000 compounds, 0.45% hits; AID 1556;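 active means inhibition above the mean plus 3 SD of all compounds in the same screening run, cut at about 4.5% in these data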
#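 System – purified recombinant IMP-1 beta-lactamase · Input – IMP-1 dispensed at 0.2 nM · Timing – 15 min preincubation plus 25 min reaction at 25 °C · Signal – Epi-absorbance fluorescence, 480 nm excitation, 530 nm emission · Measure – percent IMP-1 inhibition derived from blank-referenced optical density · Controls – Enzyme-plus-DMSO low control, enzyme-free DMSO high control · Replication – singlicate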
# Jurkat NFkB inh = lowers PMA/ionomycin-induced NF-kB signal in Jurkat cells. 330,000 compounds, 0.53% hits. inhibition, % at 4 µM. PMA/ionomycin-induced NF-kB luciferase reporter, luminescence; in the data active means inhibition above about 50%
# Mdm2-MdmX inh = disrupts the human Mdm2-MdmX interaction; SaOS-2 split-luciferase Mdm2/MdmX complementation, luminescence; O15151+Q00987; 330,000 compounds, 3% hits; inhibition, % at 8 µM;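 active means inhibition of at least 50% at 8 µM in the primary screen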
# Target sequence (O15151 whole entry, looked up): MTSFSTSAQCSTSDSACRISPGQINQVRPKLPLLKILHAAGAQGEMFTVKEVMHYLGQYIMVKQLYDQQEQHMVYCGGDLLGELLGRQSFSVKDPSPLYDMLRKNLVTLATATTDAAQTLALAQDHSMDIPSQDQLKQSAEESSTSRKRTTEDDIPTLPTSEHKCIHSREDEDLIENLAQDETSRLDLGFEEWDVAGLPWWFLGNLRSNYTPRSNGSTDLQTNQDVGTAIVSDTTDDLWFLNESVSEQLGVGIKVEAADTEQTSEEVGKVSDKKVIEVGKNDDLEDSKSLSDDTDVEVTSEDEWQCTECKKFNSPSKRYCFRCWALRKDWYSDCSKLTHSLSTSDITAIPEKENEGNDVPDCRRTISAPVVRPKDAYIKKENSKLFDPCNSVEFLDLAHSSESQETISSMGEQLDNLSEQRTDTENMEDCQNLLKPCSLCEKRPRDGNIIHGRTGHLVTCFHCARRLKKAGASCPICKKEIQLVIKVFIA
# Target sequence (Q00987 whole entry, looked up): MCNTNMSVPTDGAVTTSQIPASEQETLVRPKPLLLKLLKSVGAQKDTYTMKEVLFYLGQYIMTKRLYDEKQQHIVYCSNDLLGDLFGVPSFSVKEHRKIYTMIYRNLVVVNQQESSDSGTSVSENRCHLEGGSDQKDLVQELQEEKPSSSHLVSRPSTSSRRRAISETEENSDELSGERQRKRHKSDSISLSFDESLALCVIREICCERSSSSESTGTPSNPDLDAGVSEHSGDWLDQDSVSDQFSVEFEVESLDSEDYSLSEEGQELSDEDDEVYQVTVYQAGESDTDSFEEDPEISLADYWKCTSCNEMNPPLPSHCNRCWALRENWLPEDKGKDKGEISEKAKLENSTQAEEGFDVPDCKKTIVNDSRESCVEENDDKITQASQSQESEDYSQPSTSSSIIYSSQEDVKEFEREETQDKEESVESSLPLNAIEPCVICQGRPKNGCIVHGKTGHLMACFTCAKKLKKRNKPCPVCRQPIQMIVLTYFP
# aSyn UTR inh = 5' untranslated region of α-synuclein, MLPCN primary screen. alpha-synuclein 5'UTR reporter, inhibitor activity. AID 1813. 300,000 compounds, 0.82% hits. inhibition, % (tested at 7.5 µM); in the data active means inhibition above about 60%;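 further: H4 neuroglioblastoma cells stably carrying SNCA 5'UTR luciferase fusion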
# Hits are given with their value; – = inactive; · = no result shown.
SMILES,VIM-2 inhibitor,697 NFkB inh,IMP-1 inhibitor,Jurkat NFkB inh,Mdm2-MdmX inh,aSyn UTR inh
N#CC1=C2SCN(c3ccccc3)CN2C(=O)CC1c1c(Cl)cccc1Cl (stereo unspecified),46,–,–,–,–,–
CCN1/C(=C/c2ccc3cc(C)ccc3[n+]2CC)Sc2cc(C)ccc21,–,·,–,·,·,·
CC1(C)Cc2nc3sc4c(SCC(=O)NCc5ccccc5)ncnc4c3cc2CO1,–,–,–,–,–,64.0
COc1ccc(-c2cc3c(=O)n(CC(=O)NCCCN4CCN(Cc5ccccc5)CC4)ncn3n2)cc1,–,–,–,–,–,–
CN(CC(O)COc1ccc(OCC(O)CN(C)C2CCCCC2)cc1)C1CCCCC1 (stereo unspecified),–,–,–,–,–,–
Cc1ccc(-c2ccnc3c(Cl)c(C)nn23)cc1,–,–,–,–,–,68.7
CC(=O)OC(CC(=O)O)C[N+](C)(C)C (stereo unspecified),–,–,–,–,–,67.7
CCOc1ncccc1C(=O)Nc1ccc(S(=O)(=O)N2CC(C)CC(C)C2)cc1 (stereo unspecified),·,–,·,–,–,·
COc1cccc(/C=C2\SC(=O)N(CCC(=O)N3CCCCC3CCO)C2=O)c1 (stereo unspecified),–,–,–,–,–,–
N#CC1=C2SCN(c3ccccc3)CN2C(=O)CC1c1ccccc1Cl (stereo unspecified),–,–,–,–,–,–
Cc1oc(-c2ccccc2Cl)nc1CSCC(=O)NC1CCCC1,–,–,–,–,–,–
COc1cccc(/C=C2\SC(=S)N(CCC(=O)NC3C=CS(=O)(=O)C3)C2=O)c1 (stereo unspecified),–,–,8.2,–,–,–
COc1cccc(NC(=O)CCc2nc(-c3ccccc3F)no2)c1,–,–,–,–,–,–
O=C(CCc1ccncc1)NC1CCCc2c1cnn2-c1cc(F)cc(F)c1 (stereo unspecified),–,–,–,–,–,79
O=C(COC(=O)c1cc(=O)[nH]c2ccccc12)Nc1ccc(Cl)cn1,·,–,·,–,–,–
O=c1oc2ccccc2cc1-c1csc(NN=C2CCCC2)n1,–,–,–,–,–,–
CCC(C)Nc1nc(N)c([N+](=O)[O-])c(NCc2ccccc2)n1 (stereo unspecified),–,–,–,–,–,64.7
COc1c(Cl)cc(C(=O)NN)cc1Cl,–,–,–,–,–,98.7
O=C(CN1C(=O)/C(=C/c2cccc(Cl)c2)SC1=S)NC1C=CS(=O)(=O)C1 (stereo unspecified),–,–,–,–,–,–
COc1ccc(-c2cc(=O)c3ccccc3[nH]2)cc1,–,–,–,–,–,–
CCCCc1nc2cc(C(=O)NCCc3c(C)n[nH]c3C)ccc2o1,–,–,–,–,–,–
O=C(CN1C(=O)C(c2ccccc2)Oc2cccnc21)NCc1ccccc1F (stereo unspecified),–,–,53.6,–,–,–
O=C(Nc1ccc(Nc2ccncc2)cc1)c1ccc(Nc2ccnc3ccc([N+](=O)[O-])cc23)cc1[N+](=O)[O-],–,·,9.1,·,·,–
N/C(=N\OC(=O)c1ccoc1)c1ccc(Br)cc1,–,–,–,–,–,–
S=c1[nH]nc(-c2ccc(Cl)cc2Cl)n1-c1ccc2c(c1)OCCO2,9.2,–,–,–,–,–
SMILES,VIM-2 inhibitor,697 NFkB inh,IMP-1 inhibitor,Jurkat NFkB inh,Mdm2-MdmX inh,aSyn UTR inh
COc1ccc(OC)c(CCNC(=O)c2ccc3c(c2)N(Cc2ccccc2)CCS3)c1,–,–,–,–,–,–
CC1CCC(NC(=O)c2cc(C3CC3)nn2-c2ccccc2)CC1 (stereo unspecified),·,–,·,–,–,·
COc1cccc(C(=O)O/N=C(\N)c2ccc([N+](=O)[O-])cc2)c1,–,–,–,–,–,–
O=c1cc(-c2ccccc2)[nH]c2ccc(F)cc12,–,·,–,·,·,87
O=C(NCCCn1ccnc1)c1cc(-c2ccncc2)nc2ccccc12,11,–,–,–,–,–
COc1ccc(N2CCN(C(=O)c3ccc4c(c3)CC(c3ccccc3)OC4=O)CC2)cc1 (stereo unspecified),·,–,·,–,–,·
COc1ccc(Br)cc1CNC(=O)C1CCN(C(=O)N(C)C)CC1,–,–,–,–,–,77.6
CCOC(=O)c1c(NC(=O)CSc2ncn[nH]2)sc(C(=O)NC)c1C,10.0,–,–,–,–,–
O=c1c2ccccc2ncn1-c1ccc(Cl)c(Cl)c1,–,–,–,–,–,–
CS(=O)(=O)c1ccc2nc(NC(=O)c3ccc(Cn4cc(Br)cn4)o3)sc2c1,–,–,–,–,–,–
CCCOc1cccc(C(=O)NC(=S)Nc2ccc(N3CCN(C)CC3)cc2)c1,12.1,–,–,–,–,–
Cc1ccc(CN2CCC(c3nc4ccc(Cl)cc4[nH]3)CC2)cc1,–,–,–,–,–,–
CCN(CC)CCn1c2c(c(SCC(=O)Nc3nc4ccccc4s3)nc1=O)CCC2,·,–,·,–,–,–
CCc1nc(SCC#N)c(C#N)cc1C,–,–,–,–,–,69
Cc1cccc(NC(=O)c2onc3c2CCCC3)n1,–,–,–,–,–,86
CNC(=O)COC(=O)c1ccccc1C(=O)c1ccc(Cl)c([N+](=O)[O-])c1,–,·,–,·,·,–
CCOC(=O)c1c(NC(=O)c2ccno2)c2cc([N+](=O)[O-])ccc2n1C,–,–,–,–,–,–
O=C(CN1C(=O)/C(=C/c2ccco2)SC1=S)NC1CCS(=O)(=O)C1 (stereo unspecified),–,–,5.6,–,–,–
Cc1cnc(NC(=O)c2ccc(OCC3CCCO3)cc2)s1 (stereo unspecified),–,–,–,–,–,79
C=CCN1N=C(/C=C/c2ccccc2)CCC1=O,–,–,–,–,–,–
O=C(COc1ccccc1)Nc1nc(-c2ccncc2)cs1,–,–,–,–,–,–
COc1ccc(-c2cc(C3CC3)nc(N)c2C#N)cc1,8.8,–,–,–,–,–
CCCN1C(=O)S/C(=C\c2ccc(N3CCOCC3)o2)C1=O,–,–,5.9,–,–,–
Cc1ccc(CN2C3=NCCCN3c3ccccc32)cc1,–,–,–,–,–,·
CCOC(=O)c1cc2c(=O)n3cccc(C)c3nc2n(CCCOC)c1=NC(=O)c1cccnc1,10,–,–,–,–,–
O=C(N=Nc1c(O)n(Cc2ccccc2)c2ccccc12)c1ccncc1,11,–,–,–,–,–
CCc1c(C(=O)NNC(=O)Nc2ccc3c(c2)OCO3)csc1C,–,–,–,–,–,–
CCc1nc(SCC(=O)N2CC(=O)Nc3ccccc32)c2c(C)c(C)sc2n1,–,–,–,–,–,–
CCOc1ccc(CCNC(=O)Cn2ncn3nc(-c4ccc(OC)cc4)cc3c2=O)cc1,–,–,–,–,–,–
CN(C)CCCCOc1ccc(Br)cc1Cl,–,–,24,–,–,–

# Compound activity from PubChem.
